Bioassay records (PubChem BioAssay)
DENV2 CPE: DENV2-induced cell death inhibition. 1.7% of 350,000 active. CPE inhibition, % at 9.99 µM. DENV2-infected cells, cytopathic effect rescue, plate reader; in the data active = CPE inhibition above about 20%, passing the limit was not always enough; inconclusive = no clear call, values can overlap the other calls; tested in BHK-21 cells;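 note: 0% = median of neutral control wells and 100% = median of positive control wells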
E-sel inducer: E-selectin induction on HUVECs | HUVEC E-selectin immunofluorescence imaging; normalized: neutral wells 0, TNF-alpha wells 100 | activation, % at 7.58 µM | 0.37% of 260,000 active | AID 686992;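 active = mean E-selectin-positive cell signal at least 10% of the positive control, reached in at least 60% of replicates, without over 20% cell loss; inconclusive = no rule given, readout overlaps actives, possibly toxicity-flagged; inactive = the rest, including those meeting only one limit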
Target sequence (P16581 whole entry, looked up): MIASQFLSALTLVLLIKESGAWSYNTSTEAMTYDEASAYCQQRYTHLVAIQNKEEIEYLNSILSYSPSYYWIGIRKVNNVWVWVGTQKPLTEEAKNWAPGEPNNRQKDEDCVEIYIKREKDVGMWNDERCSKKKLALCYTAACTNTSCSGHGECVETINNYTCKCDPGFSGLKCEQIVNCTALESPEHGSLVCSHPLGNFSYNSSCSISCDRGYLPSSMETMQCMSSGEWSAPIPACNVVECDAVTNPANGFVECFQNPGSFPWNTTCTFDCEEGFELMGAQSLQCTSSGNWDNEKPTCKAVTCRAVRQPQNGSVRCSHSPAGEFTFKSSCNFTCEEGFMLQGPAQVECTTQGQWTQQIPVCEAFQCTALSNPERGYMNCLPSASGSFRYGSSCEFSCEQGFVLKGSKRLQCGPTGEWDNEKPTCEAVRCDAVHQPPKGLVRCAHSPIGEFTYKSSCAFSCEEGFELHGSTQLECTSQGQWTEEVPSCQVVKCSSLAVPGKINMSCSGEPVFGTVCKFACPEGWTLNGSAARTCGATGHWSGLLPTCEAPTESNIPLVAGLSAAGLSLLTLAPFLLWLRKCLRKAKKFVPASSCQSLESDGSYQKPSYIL
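Read-out: % PE-positive cells | Test system: HUVEC | Doses: One compound dose added by pin transfer | Buffer or medium: EGM-2 over gelatin coat | Signal: Immunofluorescence imaging | Benchmarks: TNF-alpha, DMSO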
SIRT5 inh: sirtuin-5 (human) deacylase inhibition. Q9NXA8. Purified SirT5, succinyl-peptide AMC, trypsin-coupled fluorescence. inhibition, % at 15 µM. 1.1% of 330,000 active. AID 652115; in the data active = inhibition above about 15%; inconclusive = no clear call, values can overlap the other calls
Active calls of the source: *; ? = inconclusive; . = no result given; ! = not confirmed by another sample. Only some compounds are listed: those with a hit (about 2.9% of all), similar ones and a draw of the others.

SMILES	DENV2 CPE	E-sel inducer	SIRT5 inh
COc1ccc(NC(=O)C2CCCN(S(=O)(=O)c3ccc4c(c3)oc(=O)n4C)C2)c(OC)c1 (centres undefined)	4	1	0
CC(C)NC(=O)NCC[C@@H]1CC[C@H](NS(=O)(=O)c2ccc(-c3ccccc3)cc2)[C@H](CO)O1	9	0	3
O=C(c1ccc2c(c1)OCO2)N1CC[C@@H]2[C@H](CO)Nc3ccc(-c4ccccc4)cc3[C@@H]21	23*	4	2
CCN1C(=O)c2ccccc2Sc2ccc(C(=O)O)cc21	16	0	-2
CCOCCCNCC(=O)Nc1cc(S(=O)(=O)N2CCOCC2)ccc1N1CCOCC1	11	0	-3
CCCSc1ccc([C@@H]2[C@H]3C(=O)N(CC)C(=O)[C@H]3[C@]3(C(=O)OC)CCCCN23)cc1OC	2	0	-3
C[C@@H]1CCCCO[C@H](CN(C)Cc2ccncc2)[C@@H](C)CN([C@H](C)CO)C(=O)c2cc(NS(=O)(=O)c3ccccc3)ccc2O1	21*	.	3
C=CCN1C=C2C(=O)C(C)(OC(=O)CCC(=O)OC)C(=O)C=C2C=C1C1CC1 (centres undefined)	50*	.	.
CCOC(=O)C1=C(c2ccccc2)N=c2sc(=Cc3cc(OC)c(OC)c(OC)c3)c(=O)n2C1c1cccs1 (centres undefined)	7	3	16*
O=C(NN1C(=O)NC2(CCCCC2)C1=O)c1ccc(Cl)c(Cl)c1	?	1	17*
C[C@H]1CN([C@@H](C)CO)S(=O)(=O)c2ccc(C#CCN(C)C)cc2O[C@@H]1CN(C)C(=O)C1CCC1	27*	1	6
C[C@H](CO)N1C[C@H](C)[C@H](CN(C)Cc2ccccc2)Oc2c(NC(=O)C3CC3)cccc2C1=O	-2	-20	-6
COc1ccc(C(C)C)cc1S(=O)(=O)Nc1ccncc1	0	.	.
O=C(C[C@@H]1C/C=C\C[C@H](NC(=O)OCC2c3ccccc3-c3ccccc32)C(=O)OC[C@H]2CCCN2C1=O)N[C@H](CO)Cc1ccccc1	-12	-2	-1
C[C@@H]1CCCCO[C@@H](CN(C)Cc2ccc3c(c2)OCO3)[C@H](C)CN([C@@H](C)CO)C(=O)c2cc(NS(=O)(=O)c3ccc(Cl)cc3)ccc2O1	-1	.	7
Clc1cc(Br)ccc1OCCCn1ccnc1	37*	.	-3
CC(=O)N(C)C[C@H]1OCc2ccccc2-c2c(n(C)c3ccccc23)C(=O)N([C@H](C)CO)C[C@H]1C	34*	0	3
C[C@@H]1CN([C@@H](C)CO)S(=O)(=O)c2ccc(C#CC(C)(C)O)cc2O[C@H]1CN(C)Cc1ccccc1	-4	?	11
CC(C)NC(=O)N1C[C@@H]2[C@H](c3ccccc31)[C@H](CO)N2C(=O)NC(C)C	-7	0	.
CC(C)N1C(=O)CCC1C(=O)N1CCN(c2ccccn2)CC1 (centres undefined)	7	2	-3
CCC(C)[C@H]1COCCS(=O)(=O)N1Cc1ccc(Br)cc1 (some centres undefined)	100*	0	-4
CO[C@@H]1CC[C@H]2CCOc3c(C#N)cccc3C(=O)N(C)[C@@H](C)C(=O)N(C)C[C@@H]1O2	-1	0	-2
C[C@@H]1CN([C@H](C)CO)C(=O)c2cc(NC(=O)Nc3ccc(F)cc3)ccc2O[C@H]1CN(C)Cc1ccc(-c2ccccc2)cc1	?	4	9
O=C(NCCc1cnc[nH]1)c1ccc(-c2ccccc2)cc1	0	24	17*
CCC(=O)c1ccccc1OCCN1C(=O)NC(C)(C)C1=O	4	.	-1
SMILES	DENV2 CPE	E-sel inducer	SIRT5 inh
C[C@@H]1CN([C@H](C)CO)C(=O)c2cc(NC(=O)Nc3ccc(C(F)(F)F)cc3)ccc2O[C@@H](C)CCCCO[C@H]1CN(C)C(=O)NC1CCCCC1	-4	0	0
Cc1nn(-c2ccccc2)c(C)c1/C=N/n1c(-c2ccc(Cl)cc2)n[nH]c1=S	0	.	17*
Cc1ccc2c(c1)c1c(n2CC(O)Cn2c(C)nc3ccccc32)CCCC1 (centres undefined)	-4	69*	-1
CCc1nc2ccc(C(=O)N3CCN(C(=O)c4ccco4)CC3)cn2c1N(C)C(=O)C1CCCCC1	15	0	.
COc1ccc(S(=O)(=O)N(C)C[C@@H]2Oc3c(NC(=O)c4ccncc4)cccc3C(=O)N([C@@H](C)CO)C[C@@H]2C)cc1	-6	-14	-2
CCN(c1ccccc1)S(=O)(=O)c1ccc(OC)c(NC(=O)CNCCc2ccccc2)c1	-2	0	-1
CC(C)NC(=O)Nc1ccc2c(c1)C(=O)N([C@@H](C)CO)C[C@H](C)[C@H](CN(C)C(=O)Nc1ccc3c(c1)OCO3)O2	87*	0	0
O=C1CCCC(O)=C1N=Nc1ccc2c(c1)OCO2	7	.	10
COC(=O)N1CCCCC1c1cc(C(=O)Nc2ccccc2Cl)no1 (centres undefined)	28*	0	.
O=C(CN1C(=O)NC2(CCCC2)C1=O)N1CCN(S(=O)(=O)c2cccc(F)c2)CC1	-2	.	-1
COCC(=O)NC[C@H]1[C@@H](c2ccc(C3=CCCC3)cc2)[C@@H](CO)N1C(=O)C1CC1	.	0	.
CCOc1ccc2nc(NC3=NC(c4ccc(OC)cc4)CC(=O)N3)nc(C)c2c1 (centres undefined)	4	.	-5
Cc1cc(C)cc(NC(=O)CSc2ccc(-c3cccs3)nn2)c1	-5	0	22*
C[C@H]1CN([C@@H](C)CO)S(=O)(=O)c2ccc(C#CC3CC3)cc2O[C@H]1CN(C)Cc1cncnc1	.	0	.
Cc1ccc(NCC(=O)N/N=C/c2cccn2C)cc1	4	.	-1
NNC(=O)CN1C(=O)C2(OCCO2)c2ccccc21	-4	-1	.
C[C@H](O)[C@@H]1CN2CCc3ccc(-c4ccc5c(c4)OCO5)cc3[C@@H]2C[C@@H]1N(C)Cc1ccccc1	3	0	-1
O=C(Cc1ccc(Cl)cc1)Nc1ccc(CN2CCCCC2)cc1	13	0	80*
O=C(Oc1ccccc1)c1cccnc1Oc1ccccc1	0	.	0
CCOc1cc(S(=O)(=O)n2ccnc2)ccc1Br	.	.	-1
CC(C)C(=O)Nc1ccc2c(c1)C(=O)N(C)[C@@H]1CC[C@H](CC(=O)NC3CCCC3)O[C@H]1CO2	-2	0	-2
COC(=O)C(NC(C)=O)(Nc1cc(C)ccn1)C(F)(F)F (centres undefined)	4	.	-3
O=C1CN(C(=O)COC(=O)CNS(=O)(=O)c2ccccc2)c2ccccc2N1	0	.	-4
CN(C)C(=O)[C@@H]1[C@@H](CO)[C@@H]2Cn3c(ccc(C4=CCCC4)c3=O)[C@H]1N2CC1CCCCC1	-7	0	-7
COc1ccc(S(=O)(=O)Nc2ccc3c(c2)CC(=O)N([C@@H](C)CO)C[C@@H](C)[C@@H](CN(C)CC2CCCCC2)O3)cc1	2	-1	13
SMILES	DENV2 CPE	E-sel inducer	SIRT5 inh
CCOC(=O)C1=C[C@@H](CC)N(S(=O)(=O)c2ccc([N+](=O)[O-])cc2)[C@H]1c1ccccc1	42*	-2	-4
COc1ccc2c(c1)OC[C@H]1[C@H]2N2C(=O)c3ccc(F)cc3NC(=O)[C@@]2(C)[C@H]1c1ccccc1	55*	0	.
COc1ccc(S(=O)(=O)N(C)C[C@H]2Oc3c(NC(=O)NC4CCCCC4)cccc3C(=O)N([C@H](C)CO)C[C@@H]2C)cc1	70*!	0	6
COCC(=O)NC[C@@H]1N[C@@H](CO)[C@H]1c1ccc(C2=CCCCC2)cc1	3	0	-1
CC(C)NC(=O)Nc1ccc2c(c1)CC(=O)N([C@@H](C)CO)C[C@@H](C)[C@@H](CN(C)Cc1ccc(C(=O)O)cc1)O2	?	21	-2
O=C(O)c1ccccc1C(=O)NCc1c(Cl)cccc1Sc1ccc(Cl)cc1	26*	0	-3
O=C(CSCc1cnn(-c2ccccc2)c1-n1cccc1)NCc1cccnc1	.	5	-2
